Published values gathered from unrelated publications.
Protocols differ between the studies behind these lines.
Cell line: U-87 MG
Effect on: cell growth or viability

| SMILES | method | tested at | time | measurement | value |
| --- | --- | --- | --- | --- | --- |
| Cn1nnc2c(Cl)ncn2c1=O | resazurin |  | 7 days | IC50 | 15 µM |
| Oc1c(C(c2ccc(F)cc2)N2CCCCC2)ccc2c1CCC2 (centres unmarked) | MTT | 30 µM |  | inhibition | 28% |
| c1cc2c(cc1CNCC1(N3CCCC3)COC1)OCCO2 |  | 30 µM | 48 h | viability | 95.7% |
| Cc1ccc(C(=O)Nc2ccc(Oc3cc4cnn(C)c4cc3-c3cn[nH]c3)c(F)c2)c(=O)n1-c1ccc(F)cc1 | ATP luminescence |  |  | IC50 | 0.129 µM |
| Cn1nnc2c(C(N)=O)ncn2c1=O | MTT |  | 72 h | IC50 | 596 µM |
| CC(C)C[C@H](NC(=O)[C@H](Cc1ccccc1)NC(=O)c1cnccn1)B(O)O | ATP luminescence |  |  | IC50 | 0.02 µM |
| Cc1cc(NC(=O)c2cccc3cc(-c4cccc5[nH]nc(N)c45)ccc23)ccc1F | CCK-8 |  | 72 h | IC50 | > 20 µM |
| COc1cccc2c1C(=O)c1c(O)c3c(c(O)c1C2=O)C[C@@](O)(C(=O)CO)C[C@@H]3O[C@H]1C[C@H](N)[C@H](O)[C@H](C)O1 | WST-1 |  | 72 h | IC50 | 0.04 µM |
| FC1CCN(C2(CNCc3ccc(-c4ccccc4)o3)COC2)C1 (centres unmarked) |  | 30 µM | 48 h | viability | 46.6% |
| Cn1nnc2c(-c3ccccc3)ncn2c1=O | resazurin |  | 7 days | IC50 | 9 µM |
| Fc1ccc2[nH]cc(CNCC3(N4CCC(F)C4)COC3)c2c1 (centres unmarked) |  | 30 µM | 48 h | viability | 94.6% |
| CCN(CC)C(=O)c1ncn2c(=O)n(C)nnc12 | resazurin |  | 7 days | IC50 | 80 µM |
| c1cc2cc(CNCC3(N4CCCC4)COC3)ccc2[nH]1 |  | 30 µM | 48 h | viability | 98.6% |
| COc1cccc2c1C(=O)c1c(O)c3c(c(O)c1C2=O)C[C@@](O)(C(=O)CO)C[C@@H]3O[C@H]1C[C@H](N)[C@H](O)[C@H](C)O1 | SRB |  |  | IC50 | 0.1 µM |
| Fc1ccc2c(CNCC3(N4CCC(F)C4)COC3)c[nH]c2c1 (centres unmarked) |  | 30 µM | 48 h | viability | 97.6% |
| Cn1nnc2c(C(N)=O)ncn2c1=O | resazurin |  | 7 days | IC50 | 51 µM |
| COc1cc(Nc2nccc(-c3cnn4nc(OC)ccc34)n2)cc(C(F)(F)F)c1 | ATP luminescence |  |  | IC50 | 0.84 µM |
